Substitutions are numbered along the chain they refer to. Activity calls are given as the source filed them. The calls are words filed in the database; no cut-off is given here.
Key:
[1] = Metabolic stability in dog NADPH-fortified hepatic microsomes assessed as oxidative metabolism; assay type: ADME, Canis lupus familiaris, Liver
Summary of the method: (§1)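 Compound incubated with NADPH-fortified hepatic microsomes from rat, dog, monkey or human. Oxidative metabolism monitored.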

[2] = Clearance in rhesus monkey; assay type: ADME, organism-based, Macaca mulatta; conditions: in vivo
[3] = Half life in rat at 3 mg/kg, po and 1 mg/kg, iv; assay type: ADME, organism-based; conditions: in vivo
Summary of the method: (§2)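 Rats (n = 2) dosed orally at 3 mg/kg and IV at 1 mg/kg. Interanimal variability under 20% for all values.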

[4] = Metabolic stability in human NADPH-fortified hepatic microsomes assessed as oxidative metabolism; assay type: ADME, Liver; summary of the method: as §1
[5] = Ratio of drug level in cerebrospinal fluid to fraction unbound level in plasma of Sprague-Dawley rat at 10 mg/kg, po; assay type: ADME, organism-based; parameters: dose 10 mg/kg, route oral; conditions: in vivo
[6] = Half life in rhesus monkey; assay type: ADME, organism-based, Macaca mulatta; conditions: in vivo
[7] = Oral bioavailability in dog at 3 mg/kg; assay type: ADME, organism-based, Canis lupus familiaris; conditions: in vivo
Summary of the method: (§3)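 Dog PK, n = 2 animals. Given orally at 3 mg/kg and intravenously at 1 mg/kg. Interanimal variability under 20% for all values.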

Mus musculus = test: Antiamnesic activity against scopolamine-induced dementia in ip dosed B6SJL mouse assessed as increase in freezing behavior after 24 hrs; assay type: functional, organism-based
Summary of the method: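 Male B6SJL mice, 10 weeks old and naive (n = 12–16/group), were given compound IP in 5% beta-cyclodextrin and/or scopolamine 0.3 mg/kg in 0.9% saline 30 min before training. Training was 2 tone (3 kHz, 85 dB, 30 s)–footshock (0.5 mA, 1 s) pairings 2 min apart. Freezing in the same chamber was video-scored 24 h later.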

[8] = Oral bioavailability in rat at 3 mg/kg; assay type: ADME, organism-based; conditions: in vivo; summary of the method: as §2
[9] = target: T1, Muscarinic acetylcholine receptor M2 (Homo sapiens) (UniProt P08172); test: Agonist activity at human muscarinic M2 receptor expressed in CHONFAT cells assessed as increase in acetylcholine-induced calcium mobilization at 10 uM preincubated for 4 mins measured after 1 hr by FLIPR assay; assay type: functional, cell-based
T1 sequence (whole entry): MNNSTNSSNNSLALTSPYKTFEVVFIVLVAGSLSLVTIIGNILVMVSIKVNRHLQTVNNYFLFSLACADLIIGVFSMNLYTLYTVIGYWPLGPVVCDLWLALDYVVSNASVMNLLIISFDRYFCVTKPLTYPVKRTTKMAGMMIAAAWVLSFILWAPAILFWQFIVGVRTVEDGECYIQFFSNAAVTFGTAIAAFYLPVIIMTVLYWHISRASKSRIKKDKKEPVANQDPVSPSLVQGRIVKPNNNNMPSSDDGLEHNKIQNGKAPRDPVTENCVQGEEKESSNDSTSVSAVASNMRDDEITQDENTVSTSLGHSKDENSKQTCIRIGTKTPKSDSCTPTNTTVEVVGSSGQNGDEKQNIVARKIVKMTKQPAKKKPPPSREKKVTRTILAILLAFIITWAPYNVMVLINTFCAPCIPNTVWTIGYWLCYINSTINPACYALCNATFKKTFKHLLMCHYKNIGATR
Summary of the method: (§4)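 CHO-NFAT cells expressing the named muscarinic receptor (human M1–M4; rhesus, dog or rat M1 in CHO-K1) were plated at 25,000 cells/well and grown overnight at 37 °C, 6% CO2. Cells were loaded with 1 μM Fluo-4AM for 1 h, washed, and preincubated 4 min with serially diluted compound (final DMSO 0.67%). They were then stimulated 4 min with an EC20 of ACh, and Ca2+ flux was read by FLIPR384.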

[10] = Half life in dog at 3 mg/kg, po and 1 mg/kg, iv; assay type: ADME, organism-based, Canis lupus familiaris; conditions: in vivo; summary of the method: as §3
[11] = target: T2, Muscarinic acetylcholine receptor M1 (Mus musculus) (UniProt P12657); test: Agonist activity at mouse muscarinic M1 receptor expressed in CHOK1 cells assessed as potentiation of acetylcholine-induced calcium mobilization preincubated for 4 mins measured after 1 hr by FLIPR assay; assay type: functional, cell-based; conditions: CHO-K1
T2 sequence (whole entry): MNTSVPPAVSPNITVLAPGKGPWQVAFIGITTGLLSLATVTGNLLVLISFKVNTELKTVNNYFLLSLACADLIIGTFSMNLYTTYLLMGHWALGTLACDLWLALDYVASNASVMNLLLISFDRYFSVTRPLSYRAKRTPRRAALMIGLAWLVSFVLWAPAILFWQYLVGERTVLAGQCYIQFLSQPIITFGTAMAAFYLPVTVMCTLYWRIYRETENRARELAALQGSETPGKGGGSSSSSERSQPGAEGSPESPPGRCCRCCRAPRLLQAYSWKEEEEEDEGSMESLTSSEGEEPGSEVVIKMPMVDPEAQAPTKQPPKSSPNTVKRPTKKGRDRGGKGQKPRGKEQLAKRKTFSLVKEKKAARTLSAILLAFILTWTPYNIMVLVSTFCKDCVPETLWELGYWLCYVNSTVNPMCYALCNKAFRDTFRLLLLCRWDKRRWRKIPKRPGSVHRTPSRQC
Summary of the method: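 CHO-NFAT cells (CHO-K1 background) expressing mouse M1, plated 25,000/well, grown overnight at 37 °C, 6% CO2. Cells washed in HBSS with 20 mM Hepes, 2.5 mM probenecid, 0.1% BSA, then loaded with 1 μM Fluo-4AM for 1 h at 37 °C. Compound (final 0.67% DMSO) preincubated 4 min, then stimulated 4 min with EC20 ACh. Ca2+ flux read on FLIPR384.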

[12] = target: T3, Muscarinic acetylcholine receptor M1 (Macaca mulatta) (UniProt P56489); test: Agonist activity at rhesus monkey muscarinic M1 receptor expressed in CHOK1 cells assessed as potentiation of acetylcholine-induced calcium mobilization preincubated for 4 mins measured after 1 hr by FLIPR assay; assay type: functional, cell-based; conditions: CHO-K1; summary of the method: as §4
T3 sequence (whole entry): T2 sequence (whole entry) with V5A, S254T, A265P, E277D, K320R, G337A, V413I

[13] = Metabolic stability in rat NADPH-fortified hepatic microsomes assessed as oxidative metabolism; assay type: ADME, Liver; summary of the method: as §1
[14] = target: Muscarinic acetylcholine receptor M3 (Homo sapiens) (UniProt P20309); test: Agonist activity at human muscarinic M3 receptor expressed in CHONFAT cells assessed as increase in acetylcholine-induced calcium mobilization at 10 uM preincubated for 4 mins measured after 1 hr by FLIPR assay; assay type: functional, cell-based; summary of the method: as §4
[15] = Clearance in dog at 3 mg/kg, po and 1 mg/kg, iv; assay type: ADME, organism-based, Canis lupus familiaris; conditions: in vivo; summary of the method: as §3
[16] = target: Voltage-gated inwardly rectifying potassium channel KCNH2 (Homo sapiens, UniProt Q12809); test: Inhibition of human ERG
Voltage-gated inwardly rectifying potassium channel KCNH2, sequence (Q12809 whole entry): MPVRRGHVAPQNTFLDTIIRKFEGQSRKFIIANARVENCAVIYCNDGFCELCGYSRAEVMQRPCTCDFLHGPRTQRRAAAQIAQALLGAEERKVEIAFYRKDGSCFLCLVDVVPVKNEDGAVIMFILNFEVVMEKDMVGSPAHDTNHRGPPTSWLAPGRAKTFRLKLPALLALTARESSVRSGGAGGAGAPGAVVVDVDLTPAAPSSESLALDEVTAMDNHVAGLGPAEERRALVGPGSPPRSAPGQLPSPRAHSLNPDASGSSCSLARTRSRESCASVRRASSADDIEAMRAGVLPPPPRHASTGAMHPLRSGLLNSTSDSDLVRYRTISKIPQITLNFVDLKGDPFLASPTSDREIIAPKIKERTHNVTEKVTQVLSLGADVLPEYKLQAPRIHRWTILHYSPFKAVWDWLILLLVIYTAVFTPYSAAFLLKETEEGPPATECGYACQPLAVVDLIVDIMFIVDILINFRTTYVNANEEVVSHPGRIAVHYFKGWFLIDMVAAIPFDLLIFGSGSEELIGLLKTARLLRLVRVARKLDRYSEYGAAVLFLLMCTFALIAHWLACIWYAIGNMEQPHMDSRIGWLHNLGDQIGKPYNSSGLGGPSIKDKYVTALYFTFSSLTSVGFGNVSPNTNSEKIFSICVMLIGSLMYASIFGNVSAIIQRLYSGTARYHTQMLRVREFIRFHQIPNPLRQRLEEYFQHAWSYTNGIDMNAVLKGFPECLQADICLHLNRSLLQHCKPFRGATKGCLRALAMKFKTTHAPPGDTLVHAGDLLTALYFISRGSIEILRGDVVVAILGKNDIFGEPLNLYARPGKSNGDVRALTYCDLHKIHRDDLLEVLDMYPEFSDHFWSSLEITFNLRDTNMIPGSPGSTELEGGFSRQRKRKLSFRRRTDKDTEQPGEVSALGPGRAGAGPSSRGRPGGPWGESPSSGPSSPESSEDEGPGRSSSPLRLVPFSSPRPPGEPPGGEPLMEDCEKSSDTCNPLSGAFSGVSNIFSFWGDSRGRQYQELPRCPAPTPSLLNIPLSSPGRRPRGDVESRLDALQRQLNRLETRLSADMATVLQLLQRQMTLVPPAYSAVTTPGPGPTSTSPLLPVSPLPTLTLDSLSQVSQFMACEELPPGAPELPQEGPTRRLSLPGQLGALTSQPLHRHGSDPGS

Muscarinic acetylcholine receptor M3 (Homo sapiens), sequence (P20309 whole entry, looked up): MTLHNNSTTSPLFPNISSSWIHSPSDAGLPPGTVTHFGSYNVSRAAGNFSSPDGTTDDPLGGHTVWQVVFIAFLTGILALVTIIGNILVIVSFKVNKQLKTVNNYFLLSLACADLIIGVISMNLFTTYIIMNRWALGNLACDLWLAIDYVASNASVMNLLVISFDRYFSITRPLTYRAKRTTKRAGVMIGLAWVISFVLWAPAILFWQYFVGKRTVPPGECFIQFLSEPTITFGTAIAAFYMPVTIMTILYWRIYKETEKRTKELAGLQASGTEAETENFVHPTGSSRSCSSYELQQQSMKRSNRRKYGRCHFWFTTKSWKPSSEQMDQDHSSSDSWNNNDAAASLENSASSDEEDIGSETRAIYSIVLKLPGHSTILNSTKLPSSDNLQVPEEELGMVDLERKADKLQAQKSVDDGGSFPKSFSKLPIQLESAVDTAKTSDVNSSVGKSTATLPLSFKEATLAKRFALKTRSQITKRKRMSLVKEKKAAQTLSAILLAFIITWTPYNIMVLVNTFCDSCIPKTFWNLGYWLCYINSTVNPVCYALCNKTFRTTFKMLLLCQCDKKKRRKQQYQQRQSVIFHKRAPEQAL

Question: Which results are given for `N#CC1(c2ccccn2)CCN(Cc2cc(C(=O)O)c(=O)n3ccccc23)CC1` [MSD-M1PAM]?
Answer: Stability [1]: Stable; clearance [2]: 17 mL/min/kg; half-life [3]: 1.7 h; Stability [4]: Stable; Ratio [5]: 0.3; half-life [6]: 3.6 h; bioavailability [7]: 62%; Activity (Mus musculus): Dose-dependent effect; bioavailability [8]: 68%; Activity [9]: inactive; half-life [10]: 4.4 h; IP [11]: 69 nM; IP [12]: 49 nM; Stability [13]: Stable; Activity [14]: inactive; clearance [15]: 7.4 mL/min/kg; IC50 [16]: > 30 µM

Source: ChEMBL document CHEMBL1799933, “Discovery of a selective allosteric M1 receptor modulator with suitable development properties based on a quinolizidinone carboxylic acid scaffold” (J Med Chem, 2011)
